≈ marks a conversion by molar mass, not a printed value.
Key:
Format in all cases: functional
[1] = system: Pichia kudriavzevii; test: Antifungal activity against Candida krusei KCCM 11655 after 1 day; details: KCCM 11655, 24 h
[2] = system: Cryptococcus neoformans; test: Antifungal activity against Cryptococcus neoformans KCCM 50564 after 1 day; details: KCCM 50564, 24 h
[3] = system: Aspergillus niger; test: Antifungal activity against Aspergillus niger KCTC 1231 after 2 days; details: KCTC 1231, 48 h
[4] = system: Aspergillus flavus; test: Antifungal activity against Aspergillus flavus KCCM 11899 after 2 days; details: KCCM 11899, 48 h
[5] = system: Escherichia coli; test: Antibacterial activity against Escherichia coli ATCC 25922
[6] = system: Staphylococcus aureus; test: Antibacterial activity against Staphylococcus aureus ATCC 29213
[7] = system: Mycobacterium tuberculosis; test: Antitubercular activity against Mycobacterium tuberculosis H37Rv ATCC 27294 after 7 days by BACTEC method; details: H37Rv ATCC 27294, 168 h
Outline: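 Screened in vitro against M. tuberculosis H37Rv in a modified BACTEC 460 radiometric system. Test compound stocks were made at 1 mg/ml in DMSO and filter-sterilised through 0.22 µm PTFE filters. MIC was read, with rifampin as the reference agent.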

## COc1ccc(/C=N/NC(=O)c2cc(-c3ccc(Cl)cc3)n[nH]2)cc1OC
[1]
  MIC: 50 µg/mL (≈ 130 µM)
[2]
  MIC: 12.5 µg/mL (≈ 32.5 µM)
[3]
  MIC: 25 µg/mL (≈ 65 µM)
[4]
  MIC: 12.5 µg/mL (≈ 32.5 µM)
[5]
  MIC: 4 µg/mL (≈ 10.4 µM)
[6]
  MIC: 0.25 µg/mL (≈ 0.65 µM)
[7]
  MIC: 0.37 µg/mL (≈ 0.961 µM)

## O=C(N/N=C/c1ccccc1)c1cc(-c2ccc(Cl)cc2)n[nH]1
[1]
  MIC: 12.5 µg/mL (≈ 38.5 µM)
[2]
  MIC: 1.6 µg/mL (≈ 4.93 µM)
[3]
  MIC: 50 µg/mL (≈ 154 µM)
[4]
  MIC: 3.2 µg/mL (≈ 9.85 µM)
[5]
  MIC: 1 µg/mL (≈ 3.08 µM)
[6]
  MIC: 4 µg/mL (≈ 12.3 µM)
[7]
  MIC: > 5 µg/mL

## COc1ccc(/C=N/NC(=O)c2cc(-c3ccc(Cl)cc3)n[nH]2)cc1
[1]
  MIC: 100 µg/mL (≈ 282 µM)
[2]
  MIC: 50 µg/mL (≈ 141 µM)
[3]
  MIC: 12.5 µg/mL (≈ 35.2 µM)
[4]
  MIC: 100 µg/mL (≈ 282 µM)
[5]
  MIC: 0.01 µg/mL (≈ 0.0282 µM)
[6]
  MIC: 0.18 µg/mL (≈ 0.507 µM)
[7]
  MIC: 0.85 µg/mL (≈ 2.4 µM)

## COc1cc(/C=N/NC(=O)c2cc(-c3ccc(Cl)cc3)n[nH]2)ccc1O
[1]
  MIC: 12.5 µg/mL (≈ 33.7 µM)
[2]
  MIC: 1.6 µg/mL (≈ 4.32 µM)
[3]
  MIC: 25 µg/mL (≈ 67.4 µM)
[4]
  MIC: 12.5 µg/mL (≈ 33.7 µM)
[5]
  MIC: 0.017 µg/mL (≈ 0.0458 µM)
[6]
  MIC: 0.12 µg/mL (≈ 0.324 µM)
[7]
  MIC: 0.55 µg/mL (≈ 1.48 µM)

## O=C(N/N=C/c1ccccc1O)c1cc(-c2ccc(Cl)cc2)n[nH]1
[1]
  MIC: 50 µg/mL (≈ 147 µM)
[2]
  MIC: 25 µg/mL (≈ 73.4 µM)
[3]
  MIC: 100 µg/mL (≈ 293 µM)
[4]
  MIC: 6.3 µg/mL (≈ 18.5 µM)
[5]
  MIC: 0.015 µg/mL (≈ 0.044 µM)
[6]
  MIC: 0.4 µg/mL (≈ 1.17 µM)
[7]
  MIC: 1.1 µg/mL (≈ 3.23 µM)

## O=C(N/N=C/c1ccc(O)cc1)c1cc(-c2ccc(Cl)cc2)n[nH]1
[1]
  MIC: 100 µg/mL (≈ 293 µM)
[2]
  MIC: 50 µg/mL (≈ 147 µM)
[3]
  MIC: 12.5 µg/mL (≈ 36.7 µM)
[4]
  MIC: 50 µg/mL (≈ 147 µM)
[5]
  MIC: 0.012 µg/mL (≈ 0.0352 µM)
[6]
  MIC: 0.35 µg/mL (≈ 1.03 µM)
[7]
  MIC: 1.1 µg/mL (≈ 3.23 µM)

## O=C(N/N=C/c1ccccc1[N+](=O)[O-])c1cc(-c2ccc(Cl)cc2)n[nH]1
[1]
  MIC: 100 µg/mL (≈ 270 µM)
[2]
  MIC: 1.6 µg/mL (≈ 4.33 µM)
[3]
  MIC: 3.2 µg/mL (≈ 8.65 µM)
[4]
  MIC: 25 µg/mL (≈ 67.6 µM)
[5]
  MIC: 8 µg/mL (≈ 21.6 µM)
[6]
  MIC: 8 µg/mL (≈ 21.6 µM)
[7]
  MIC: > 5 µg/mL

## O=C(N/N=C/c1cccc([N+](=O)[O-])c1)c1cc(-c2ccc(Cl)cc2)n[nH]1
[1]
  MIC: 25 µg/mL (≈ 67.6 µM)
[2]
  MIC: 1.6 µg/mL (≈ 4.33 µM)
[3]
  MIC: 25 µg/mL (≈ 67.6 µM)
[4]
  MIC: 12.5 µg/mL (≈ 33.8 µM)
[5]
  MIC: 0.13 µg/mL (≈ 0.352 µM)
[6]
  MIC: 1.5 µg/mL (≈ 4.06 µM)
[7]
  MIC: > 5 µg/mL

## O=C(N/N=C/c1ccccc1Cl)c1cc(-c2ccc(Cl)cc2)n[nH]1
[1]
  MIC: 12.5 µg/mL (≈ 34.8 µM)
[2]
  MIC: 3.2 µg/mL (≈ 8.91 µM)
[3]
  MIC: 12.5 µg/mL (≈ 34.8 µM)
[4]
  MIC: 25 µg/mL (≈ 69.6 µM)
[5]
  MIC: 0.014 µg/mL (≈ 0.039 µM)
[6]
  MIC: 0.21 µg/mL (≈ 0.585 µM)
[7]
  MIC: 0.36 µg/mL (≈ 1 µM)

## O=C(N/N=C/c1ccc(Cl)cc1)c1cc(-c2ccc(Cl)cc2)n[nH]1
[1]
  MIC: 12.5 µg/mL (≈ 34.8 µM)
[2]
  MIC: 1.6 µg/mL (≈ 4.45 µM)
[3]
  MIC: 12.5 µg/mL (≈ 34.8 µM)
[4]
  MIC: 25 µg/mL (≈ 69.6 µM)
[5]
  MIC: 0.012 µg/mL (≈ 0.0334 µM)
[6]
  MIC: 0.12 µg/mL (≈ 0.334 µM)
[7]
  MIC: 1.1 µg/mL (≈ 3.06 µM)

## O=C(NN1C(=O)[C@H](Cl)[C@H]1c1ccccc1)c1cc(-c2ccc(Cl)cc2)n[nH]1 (racemic)
[1]
  MIC: 100 µg/mL (≈ 249 µM)
[2]
  MIC: 50 µg/mL (≈ 125 µM)
[3]
  MIC: 25 µg/mL (≈ 62.3 µM)
[4]
  MIC: 100 µg/mL (≈ 249 µM)
[5]
  MIC: 0.48 µg/mL (≈ 1.2 µM)
[6]
  MIC: 0.51 µg/mL (≈ 1.27 µM)
[7]
  MIC: 1.25 µg/mL (≈ 3.12 µM)

## O=C(NN1C(=O)CSC1c1ccccc1)c1cc(-c2ccc(Cl)cc2)n[nH]1 (racemic)
[1]
  MIC: 50 µg/mL (≈ 125 µM)
[2]
  MIC: 12.5 µg/mL (≈ 31.3 µM)
[3]
  MIC: 25 µg/mL (≈ 62.7 µM)
[4]
  MIC: 12.5 µg/mL (≈ 31.3 µM)
[5]
  MIC: 0.28 µg/mL (≈ 0.702 µM)
[6]
  MIC: 0.91 µg/mL (≈ 2.28 µM)
[7]
  MIC: 3.15 µg/mL (≈ 7.9 µM)

## COc1ccc([C@@H]2[C@@H](Cl)C(=O)N2NC(=O)c2cc(-c3ccc(Cl)cc3)n[nH]2)cc1 (racemic)
[1]
  MIC: 12.5 µg/mL (≈ 29 µM)
[2]
  MIC: 1.6 µg/mL (≈ 3.71 µM)
[3]
  MIC: 3.2 µg/mL (≈ 7.42 µM)
[4]
  MIC: 12.5 µg/mL (≈ 29 µM)
[5]
  MIC: 0.06 µg/mL (≈ 0.139 µM)
[6]
  MIC: 0.0025 µg/mL (≈ 0.0058 µM)
[7]
  MIC: 1.2 µg/mL (≈ 2.78 µM)

## COc1ccc(C2SCC(=O)N2NC(=O)c2cc(-c3ccc(Cl)cc3)n[nH]2)cc1 (racemic)
[1]
  MIC: 50 µg/mL (≈ 117 µM)
[2]
  MIC: 12.5 µg/mL (≈ 29.1 µM)
[3]
  MIC: 3.2 µg/mL (≈ 7.46 µM)
[4]
  MIC: 25 µg/mL (≈ 58.3 µM)
[5]
  MIC: 0.04 µg/mL (≈ 0.0933 µM)
[6]
  MIC: 0.5 µg/mL (≈ 1.17 µM)
[7]
  MIC: 0.65 µg/mL (≈ 1.52 µM)

## COc1ccc([C@@H]2[C@@H](Cl)C(=O)N2NC(=O)c2cc(-c3ccc(Cl)cc3)n[nH]2)cc1OC (racemic)
[1]
  MIC: 12.5 µg/mL (≈ 27.1 µM)
[2]
  MIC: 3.2 µg/mL (≈ 6.94 µM)
[3]
  MIC: 12.5 µg/mL (≈ 27.1 µM)
[4]
  MIC: 6.3 µg/mL (≈ 13.7 µM)
[5]
  MIC: 0.5 µg/mL (≈ 1.08 µM)
[6]
  MIC: 0.05 µg/mL (≈ 0.108 µM)
[7]
  MIC: 1.15 µg/mL (≈ 2.49 µM)

## COc1ccc(C2SCC(=O)N2NC(=O)c2cc(-c3ccc(Cl)cc3)n[nH]2)cc1OC (racemic)
[1]
  MIC: 12.5 µg/mL (≈ 27.2 µM)
[2]
  MIC: 50 µg/mL (≈ 109 µM)
[3]
  MIC: 6.3 µg/mL (≈ 13.7 µM)
[4]
  MIC: 12.5 µg/mL (≈ 27.2 µM)
[5]
  MIC: 0.2 µg/mL (≈ 0.436 µM)
[6]
  MIC: 0.06 µg/mL (≈ 0.131 µM)
[7]
  MIC: 1.2 µg/mL (≈ 2.61 µM)

## COc1cc([C@@H]2[C@@H](Cl)C(=O)N2NC(=O)c2cc(-c3ccc(Cl)cc3)n[nH]2)ccc1O (racemic)
[1]
  MIC: 1.6 µg/mL (≈ 3.58 µM)
[2]
  MIC: 12.5 µg/mL (≈ 27.9 µM)
[3]
  MIC: 3.2 µg/mL (≈ 7.15 µM)
[4]
  MIC: 25 µg/mL (≈ 55.9 µM)
[5]
  MIC: 0.025 µg/mL (≈ 0.0559 µM)
[6]
  MIC: 0.125 µg/mL (≈ 0.279 µM)
[7]
  MIC: 0.6 µg/mL (≈ 1.34 µM)

Source: ChEMBL document CHEMBL2057135, “Synthesis, antitubercular and antimicrobial evaluation of 3-(4-chlorophenyl)-4-substituted pyrazole derivatives” (2012)
